Source: PubChem BioAssay
NPY1 pot ag = NPY-Y1 receptor potentiators or agonists, primary screen, cell-based; Neuropeptide Y receptor type 1 (Homo sapiens), P25929; NPY-Y1 expressing cells, potentiator/agonist activation; activation, % at 3.6 µM; 220,000 compounds, 0.37% hits; in the data active means activation above about 33%, passing the limit was not always enough;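 further: cells stimulated with NPY at EC10 then isoproterenol at EC100; 0% = low agonist plus stimulus and 100% = saturating agonist plus stimulus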
S1P4 antagonist = S1P4 receptor antagonists, primary screen, cell-based. inhibition, % at 4.98 µM. Sphingosine 1-phosphate receptor 4 (Homo sapiens), O95977. 220,000 compounds, 0.26% hits. AID 1510, 2009. S1P4-expressing cells, antagonist mode, reporter read-out; in the data active means inhibition above about 29%;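 further: 0% = wells stimulated with agonist and 100% = vehicle wells without agonist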
Target sequence (O95977 whole entry, looked up): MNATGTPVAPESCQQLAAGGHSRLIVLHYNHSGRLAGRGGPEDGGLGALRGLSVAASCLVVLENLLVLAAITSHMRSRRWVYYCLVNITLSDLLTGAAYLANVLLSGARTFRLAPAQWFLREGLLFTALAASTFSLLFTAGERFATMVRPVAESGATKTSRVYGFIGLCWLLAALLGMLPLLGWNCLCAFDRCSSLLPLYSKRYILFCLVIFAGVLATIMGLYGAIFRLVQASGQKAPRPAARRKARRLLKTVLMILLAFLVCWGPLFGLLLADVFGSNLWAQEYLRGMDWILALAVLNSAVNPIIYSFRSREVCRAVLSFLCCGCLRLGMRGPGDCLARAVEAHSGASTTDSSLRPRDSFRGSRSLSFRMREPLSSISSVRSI
NPY Y1 blocker = NPY-Y1 receptor antagonists, primary screen, cell-based; inhibition, % at 3.6 µM; Neuropeptide Y receptor type 1 (Homo sapiens), P25929; AID 1040, 2008; 200,000 compounds, 1% hits; HEK293-CNG Y1 cells, membrane potential fluorescence; NPY at EC95, then isoproterenol;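 active means inhibition above the campaign mean inhibition of all tested compounds plus 3 SD, cut at about 20% in these data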;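 further: 0% = DMSO wells given NPY plus isoproterenol and 100% = isoproterenol alone without NPY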
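Assay system: HEK293 cells with Y1 receptor plus CNG channel | Probe or stimulus: NPY (25 nM), isoproterenol (1 µM), Ro 20-1724 (25 µM) | Timing: Compound incubation 1 h at room temperature, readout 45 min post-stimulation | Measured by: Membrane-potential fluorescent dye readout | Benchmarks: High control isoproterenol alone, low control NPY with isoproterenol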
S1P4 agonist = S1P4 receptor agonists, primary screen, cell-based | S1P4-expressing cell line, agonist reporter assay | 220,000 compounds, 0.35% hits | AID 1509, 2009 | activation, % at 4.98 µM | Sphingosine 1-phosphate receptor 4 (Homo sapiens), O95977; in the data active means activation above about 11%;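 further: 0% = DMSO vehicle and 100% = reference agonist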
NPY-Y2 antag = NPY-Y2 receptor antagonists, primary screen, cell-based. NPY-Y2 expressing cells, antagonist mode. inhibition, % at 2.7 µM. 140,000 compounds, 0.99% hits; in the data active means inhibition above about 17%;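 further: 0% = vehicle with agonist challenge and 100% = reference antagonist with challenge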
NPY-Y2 PAM-ag = NPY-Y2 potentiators or agonists, primary screen, cell-based. Neuropeptide Y receptor type 2 (Homo sapiens), P49146. cells expressing NPY-Y2, potentiator/agonist read-out. activation, % at 3.6 µM. AID 1359, 2008. 220,000 compounds, 0.45% hits; in the data active means activation above about 27%;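 further: cells stimulated with NPY near EC25 plus isoproterenol at EC100; 0% = vehicle plus submaximal agonist and 100% = vehicle plus saturating agonist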
S1P4 antag cf = S1P4 receptor antagonists, human, confirmation, cell-based | shares compounds with S1P4 antagonist | S1P4-expressing cell line, antagonist mode, reporter read-out | inhibition, % at 4.98 µM | 520 compounds, 71% hits; in the data active means inhibition above about 30%
S1P1 antagonist = S1P1 receptor antagonists, human, counter-screen for S1P4 antagonist project, cell-based | shares compounds with S1P4 antagonist | cell-based S1P1 antagonist counterscreen, inhibition | inhibition, % at 4.98 µM | 520 compounds, 37% hits; in the data active means inhibition above about 40%;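 further: receptor stimulated with S1P near its EC80; 0% = agonist stimulated wells and 100% = vehicle only wells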
The depositor's hits bear a star; x = no result shown. An excerpt weighted towards active compounds, which were near 2.4% of everything screened.

SMILES	NPY1 pot ag	S1P4 antagonist	NPY Y1 blocker	S1P4 agonist	NPY-Y2 antag	NPY-Y2 PAM-ag	S1P4 antag cf	S1P1 antagonist
CC(Nc1ccc(F)cc1F)C(=O)NC(=O)NC1CCCCC1 (configuration not stated)	22	30*	-8	2	x	0	-4	15
Cc1cc(NC(=O)C2CC2)ncc1NC(=O)c1ccccn1	18	-12	-4	0	x	12	x	x
CC(=O)N1CCc2c(sc(NC(=O)c3ccc([N+](=O)[O-])o3)c2C#N)C1	-1	33*	-3	0	x	8	82*	34
O=S(=O)(Nc1ncn[nH]1)c1ccc2ccccc2c1	-59	-23	8	3	11	-28	x	x
CCCN(CC1CC1)C(=S)Nc1ccc(C(C)=O)cc1	14	-11	4	1	x	7	x	x
O=C1c2cccc3c([N+](=O)[O-])ccc(c23)C(=O)N1c1ccccn1	-31	105*	18	-3	11	-17	113*	151*
Brc1ccc(-c2csc(Nc3nc(-c4ccc(Br)cc4)cs3)n2)cc1	-11	0	x	1	x	-12	x	x
O=C(NCc1cccnc1)/C(=C\c1ccc(-c2ccc(Cl)c(Cl)c2)o1)S(=O)(=O)c1ccccc1	-44	58*	24*	-1	17*	-18	108*	48*
CC(C)(C)c1ccc(OCc2ccc(C(=O)N/N=C/c3ccc(O)c(O)c3)cc2)cc1	8	33*	5	0	x	9	63*	27
O=C(NN=C1CCCC1)c1ccccc1OCCOc1ccccc1	-19	-13	2	0	x	-24	x	x
Cc1ccc(CNC(=O)/C=C/c2c(Cl)cccc2Cl)cc1	-9	-10	-4	1	2	0	x	x
CCCCNc1ccc2c3c(cccc13)C(=O)N(CCCC)C2=O	-7	45*	x	0	x	2	67*	98*
COc1ccc(OC)c(NC=C2C(=O)OC3(CCCCC3)OC2=O)c1	-22	32*	4	4	3	-20	-19	-3
COc1ccc(C[C@H]2CN3C(=NC[C@@H]3C(C)C)N2CCNC(=O)c2ccc(C)c(Br)c2)cc1	-19	34*	11	-1	x	-39	41*	34
CCCC(=O)N(C1CC(C)C(C#N)(C#N)C1(C#N)C#N)N(C)C (configuration not stated)	-16	43*	x	2	x	-48	107*	36
CCC(C)[C@@H](NC(=O)OC(C)(C)C)c1nnc(S(=O)(=O)Cc2cccc(C)c2)o1 (some centres not stated)	1	76*	-4	-4	0	-8	109*	31
CC(=O)c1cccc(CN2CCN(CC(C)C)C(CCO)C2)c1 (configuration not stated)	12	-14	-3	1	x	-9	x	x
CN(C)c1ccc(NC(=O)CN2CCC(O)(c3ccccc3)CC2)cc1	3	-8	3	1	x	-1	x	x
Cc1cccc(NC(=O)C2CCCN(C(=O)NC3CCCCC3)C2)c1C (configuration not stated)	-19	36*	-3	0	3	-6	-16	-10
COc1cc(CNCCCN2CCOCC2)cc(Br)c1OCc1ccc(Cl)cc1	-17	30*	9	2	x	-29	52*	39
CC(C)OCCCn1c(=NC(=O)c2ccncc2)c(C#N)cc2c(=O)n3ccccc3nc21	-7	-12	6	4	2	6	x	x
CC1Cn2c(nnc2-c2cc3ccccc3cc2O)S1 (configuration not stated)	4	34*	0	1	1	10	6	26
CCOC(=O)C1(Cc2ccccc2Cl)CCN(C(=O)c2cnccn2)CC1	-4	0	2	2	x	-12	x	x
C=CCNC(=S)N1CCN(c2ncc(C(F)(F)F)cc2Cl)CC1	-4	15	x	1	x	-14	x	x
N#Cc1nccnc1S(=O)(=O)c1cccs1	21	41*	x	0	x	-6	97*	56*
SMILES	NPY1 pot ag	S1P4 antagonist	NPY Y1 blocker	S1P4 agonist	NPY-Y2 antag	NPY-Y2 PAM-ag	S1P4 antag cf	S1P1 antagonist
Cc1ccc(SCCC(=O)N2CCOCC2)cc1	-33	29*	6	0	3	-4	7	6
CCOC(=O)CSc1ccc(C(=O)Nc2ccc(Cl)cc2)cn1	-11	-8	0	1	x	-1	x	x
CC1CCN(CCc2nc3cc(NC(=O)Nc4ccccc4)ccc3n2C)CC1	-2	32*	-6	-3	-2	-11	4	4
CCOc1ccc(S(=O)(=O)NCc2ccccc2Cl)cc1C(N)=O	4	-10	0	0	x	-3	x	x
CCCn1nc(NC(=O)c2cccs2)c2cc3cc(C)ccc3nc21	2	-4	x	5	x	2	x	x
OCCNCc1cc(Br)ccc1OCc1ccc(F)cc1	-33	0	6	0	x	-13	x	x
Cc1cccc(NC(=O)c2ccccc2-c2ccccc2)c1	7	9	2	1	x	-1	x	x
Cc1ccc(NC(=O)CS(=O)CC(=O)Nc2ccc(N3CCOCC3)cc2)cc1Cl (configuration not stated)	6	30*	-3	0	-3	-23	4	-4
Cn1c(=O)[nH]c(=O)c2c1nc([N+](=O)[O-])n2Cc1ccccc1	-28	51*	x	-1	x	-29	68*	56*
O=C(O)CCn1c(=O)[nH]c2ccccc2c1=O	5	36*	-3	-2	4	13	0	-12
COc1cc(-c2nc(-c3ccccc3)c(-c3cccs3)[nH]2)cc(OC)c1OC	18	-3	-1	-3	-3	12	x	x
CC(=O)NCCCNS(=O)(=O)c1ccc(C)cc1	7	-18	2	3	x	-1	x	x
CCN1CCN(c2ccc(NC(=O)c3ccc([N+](=O)[O-])o3)cc2Cl)CC1	-7	86*	-4	-3	x	-4	75*	67*
CN(C)/N=C/C=C1\CCC/C(=C\c2ccc(F)c(F)c2)C1=O	12	29*	4	1	x	-9	34*	42*
Cn1c(=O)[nH]c(=O)c2c1nc1n2CCN1Cc1ccccc1	-12	-8	-2	2	1	-1	x	x
Cc1ccc(Cl)cc1N(Cc1ccc(C(=O)NCc2cccnc2)cc1)S(=O)(=O)c1ccccc1	9	7	-3	1	1	6	x	x
CCOC(=O)/C(=C\c1ccc(OC(F)F)cc1)C1=Nn2c(nnc2-c2ccc(Cl)cc2)SC1	-8	31*	-5	0	3	12	119*	87*
Cn1nc(C(=O)NCCc2ccc(S(N)(=O)=O)cc2)c2ccccc2c1=O	7	-10	x	0	x	-6	x	x
CCOC(=O)Nc1cc(NC(=O)OCC)c(C)nc1C	8	12	x	0	x	0	x	x
